The target in data set [1] is T1, Dual specificity protein kinase TTK (Homo sapiens, UniProt P33981).
T1 sequence (P33981 whole entry): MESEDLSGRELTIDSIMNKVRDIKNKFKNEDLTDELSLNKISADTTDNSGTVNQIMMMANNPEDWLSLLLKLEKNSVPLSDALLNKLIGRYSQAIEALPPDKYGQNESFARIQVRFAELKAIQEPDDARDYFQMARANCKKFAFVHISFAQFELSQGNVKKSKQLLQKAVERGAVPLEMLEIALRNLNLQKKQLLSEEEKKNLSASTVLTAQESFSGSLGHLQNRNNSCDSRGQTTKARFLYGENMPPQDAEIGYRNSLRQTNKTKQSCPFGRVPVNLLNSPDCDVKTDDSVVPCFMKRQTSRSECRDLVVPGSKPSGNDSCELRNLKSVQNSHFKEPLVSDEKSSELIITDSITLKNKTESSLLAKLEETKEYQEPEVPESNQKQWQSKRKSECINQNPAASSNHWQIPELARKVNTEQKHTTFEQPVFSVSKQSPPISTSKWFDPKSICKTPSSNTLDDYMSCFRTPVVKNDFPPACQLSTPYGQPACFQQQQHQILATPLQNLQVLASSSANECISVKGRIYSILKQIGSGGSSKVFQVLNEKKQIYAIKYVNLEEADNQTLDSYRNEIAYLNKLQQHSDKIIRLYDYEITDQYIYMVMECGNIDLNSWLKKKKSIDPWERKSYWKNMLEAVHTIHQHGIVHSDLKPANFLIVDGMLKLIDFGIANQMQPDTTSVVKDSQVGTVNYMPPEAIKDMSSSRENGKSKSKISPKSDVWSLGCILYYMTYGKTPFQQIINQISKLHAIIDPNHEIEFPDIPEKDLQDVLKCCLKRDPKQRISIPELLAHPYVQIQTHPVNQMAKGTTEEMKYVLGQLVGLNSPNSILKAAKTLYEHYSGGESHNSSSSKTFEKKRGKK
As to the kind of experiment: Inhibition of SUMO-tagged human TTK (1-275 residues) compound pre-incubated for 15 mins prior ATP addition by MBP-based assay.

In data set [2] the target is T1, Dual specificity protein kinase TTK. As to the kind of experiment: Inhibition of GST-fused full length human TTK compound pre-incubated for 15 mins prior ATP addition by MBP-based assay.
The target in the next data set is T2, Cytochrome P450 1A2 (Homo sapiens, UniProt P05177).
T2 sequence (P05177 whole entry): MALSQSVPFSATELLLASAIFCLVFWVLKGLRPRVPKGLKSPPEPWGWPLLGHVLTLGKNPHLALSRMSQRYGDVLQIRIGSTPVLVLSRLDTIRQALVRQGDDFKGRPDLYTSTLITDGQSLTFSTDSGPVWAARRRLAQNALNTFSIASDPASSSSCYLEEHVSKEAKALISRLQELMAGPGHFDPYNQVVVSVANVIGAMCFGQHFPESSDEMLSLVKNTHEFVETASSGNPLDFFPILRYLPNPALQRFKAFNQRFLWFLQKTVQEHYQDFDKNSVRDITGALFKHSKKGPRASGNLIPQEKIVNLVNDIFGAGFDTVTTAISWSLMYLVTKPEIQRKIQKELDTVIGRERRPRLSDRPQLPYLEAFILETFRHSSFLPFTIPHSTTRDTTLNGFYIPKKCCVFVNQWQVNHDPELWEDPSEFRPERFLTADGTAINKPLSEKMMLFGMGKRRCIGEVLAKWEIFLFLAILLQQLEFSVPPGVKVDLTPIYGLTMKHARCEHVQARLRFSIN
As to the kind of experiment: Inhibition of CYP1A2 in supersomes (unknown origin) using CEC as substrate after 30 mins. In kind it is ADME.

The target of data set [3] is Serine/threonine-protein kinase Chk2 (Homo sapiens, UniProt O96017). As to the kind of experiment: Inhibition of CHK2 (unknown origin) by FRET-based homogenous assay.
Chain of Serine/threonine-protein kinase Chk2 (O96017 whole entry, the tested form may be a part): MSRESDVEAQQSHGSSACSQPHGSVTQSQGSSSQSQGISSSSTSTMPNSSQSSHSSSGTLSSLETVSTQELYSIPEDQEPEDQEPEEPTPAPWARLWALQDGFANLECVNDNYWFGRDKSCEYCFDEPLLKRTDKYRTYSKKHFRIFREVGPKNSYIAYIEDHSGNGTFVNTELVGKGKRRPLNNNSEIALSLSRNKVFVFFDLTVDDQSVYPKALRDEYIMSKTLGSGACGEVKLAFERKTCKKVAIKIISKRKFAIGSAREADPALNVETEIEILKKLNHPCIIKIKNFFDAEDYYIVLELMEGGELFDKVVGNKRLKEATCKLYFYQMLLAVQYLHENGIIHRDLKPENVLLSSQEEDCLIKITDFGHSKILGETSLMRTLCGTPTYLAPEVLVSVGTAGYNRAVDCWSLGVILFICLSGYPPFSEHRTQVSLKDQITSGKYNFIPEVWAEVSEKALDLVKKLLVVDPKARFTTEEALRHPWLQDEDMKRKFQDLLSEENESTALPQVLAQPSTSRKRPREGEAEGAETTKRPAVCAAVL
Data set [4] in a line: Permeability of the compound at pH 7.4 by PAMPA. In kind it is ADME. The settings on record: read-out: permeability. (The PAMPA barrier holds no transporters, so it reflects passive diffusion.)
The target of the next data set is Cytochrome P450 2D6 (Homo sapiens, UniProt P10635). As to the kind of experiment: Inhibition of CYP2D6 in supersomes (unknown origin) using AMMC as substrate after 30 mins. In kind it is ADME.
Chain of Cytochrome P450 2D6 (P10635 whole entry): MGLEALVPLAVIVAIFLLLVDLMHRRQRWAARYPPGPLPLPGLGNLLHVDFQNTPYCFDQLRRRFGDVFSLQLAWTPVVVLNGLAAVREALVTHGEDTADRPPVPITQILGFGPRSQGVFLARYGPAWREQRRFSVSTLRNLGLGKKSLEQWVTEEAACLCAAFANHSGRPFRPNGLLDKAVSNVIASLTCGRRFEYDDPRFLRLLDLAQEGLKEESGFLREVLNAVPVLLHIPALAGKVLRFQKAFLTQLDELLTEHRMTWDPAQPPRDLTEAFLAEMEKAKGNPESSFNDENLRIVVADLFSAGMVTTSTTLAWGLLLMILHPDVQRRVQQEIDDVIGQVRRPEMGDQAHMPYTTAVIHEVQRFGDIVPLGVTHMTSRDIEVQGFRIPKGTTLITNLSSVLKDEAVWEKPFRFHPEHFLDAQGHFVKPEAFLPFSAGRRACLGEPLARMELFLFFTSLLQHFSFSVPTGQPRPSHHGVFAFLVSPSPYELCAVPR
For data set [5], the target named is T3, Cytochrome P450 3A4 (Homo sapiens, UniProt P08684). As to the kind of experiment: Inhibition of CYP3A4 in supersomes (unknown origin) using 7-benzyloxy-4-trifluoromethylcoumarin as substrate after 30 mins. Type of data set: ADME.
T3 sequence (P08684 whole entry): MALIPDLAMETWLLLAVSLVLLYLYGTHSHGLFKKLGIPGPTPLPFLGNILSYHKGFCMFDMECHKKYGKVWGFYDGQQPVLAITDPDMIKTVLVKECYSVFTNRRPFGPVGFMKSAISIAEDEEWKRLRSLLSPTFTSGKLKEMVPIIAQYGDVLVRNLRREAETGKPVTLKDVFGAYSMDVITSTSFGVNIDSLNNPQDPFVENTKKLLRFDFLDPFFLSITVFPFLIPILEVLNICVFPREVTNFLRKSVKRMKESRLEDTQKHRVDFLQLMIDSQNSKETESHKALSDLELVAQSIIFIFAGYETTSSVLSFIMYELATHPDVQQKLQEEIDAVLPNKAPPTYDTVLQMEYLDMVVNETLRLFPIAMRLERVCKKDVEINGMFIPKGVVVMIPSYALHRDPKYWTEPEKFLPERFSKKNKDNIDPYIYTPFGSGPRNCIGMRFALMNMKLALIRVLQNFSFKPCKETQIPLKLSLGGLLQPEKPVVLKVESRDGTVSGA
Data set [6] is described as follows: Growth inhibition of human HCT116 cells after 5 days by SRB assay. In kind it is functional. Particulars: HCT-116, 120 h. For orientation: In SRB staining, fixed cells bind dye roughly in proportion to their protein.
For data set [7], the target named is T4, Serine/threonine-protein kinase PLK4 (Homo sapiens, UniProt O00444).
T4 sequence (O00444 whole entry): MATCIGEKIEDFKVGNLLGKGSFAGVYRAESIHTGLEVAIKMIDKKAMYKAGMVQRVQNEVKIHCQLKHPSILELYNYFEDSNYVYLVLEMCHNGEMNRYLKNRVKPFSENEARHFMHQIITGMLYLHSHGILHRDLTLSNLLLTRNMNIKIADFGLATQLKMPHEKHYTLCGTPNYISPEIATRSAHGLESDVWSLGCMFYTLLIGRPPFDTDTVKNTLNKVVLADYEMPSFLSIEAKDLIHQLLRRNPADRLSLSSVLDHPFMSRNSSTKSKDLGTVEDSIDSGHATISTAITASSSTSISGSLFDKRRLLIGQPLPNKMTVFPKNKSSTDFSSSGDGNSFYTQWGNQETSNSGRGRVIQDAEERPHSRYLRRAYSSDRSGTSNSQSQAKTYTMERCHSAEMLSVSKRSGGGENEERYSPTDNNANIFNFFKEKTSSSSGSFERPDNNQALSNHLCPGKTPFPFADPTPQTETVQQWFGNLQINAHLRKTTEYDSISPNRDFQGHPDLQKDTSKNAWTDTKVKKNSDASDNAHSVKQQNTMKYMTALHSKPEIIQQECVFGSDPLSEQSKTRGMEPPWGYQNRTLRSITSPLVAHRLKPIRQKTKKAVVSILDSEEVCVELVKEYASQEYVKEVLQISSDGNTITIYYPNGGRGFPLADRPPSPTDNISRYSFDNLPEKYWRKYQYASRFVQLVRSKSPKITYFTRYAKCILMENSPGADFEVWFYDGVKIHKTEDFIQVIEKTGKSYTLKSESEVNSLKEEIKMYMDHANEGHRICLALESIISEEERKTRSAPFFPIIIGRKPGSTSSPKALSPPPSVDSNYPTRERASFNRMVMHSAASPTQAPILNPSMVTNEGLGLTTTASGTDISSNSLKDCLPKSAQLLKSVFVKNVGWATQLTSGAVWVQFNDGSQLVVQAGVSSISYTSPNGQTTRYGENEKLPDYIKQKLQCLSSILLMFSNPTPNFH
As to the kind of experiment: Inhibition of GST-tagged human PLK4 (1-391 residues) phosphorylation by ELISA. (In general: In an ELISA, binding on a coated surface is turned into a signal by an enzyme label.)

Data set [8] is described as follows: Solubility of the compound at pH 7.4. The settings on record: buffer. Type of data set: physicochemical.
Data set [9] concerns the target T3, Cytochrome P450 3A4. As to the kind of experiment: Inhibition of CYP3A4 in supersomes (unknown origin) using Dibenzylfluorescein as substrate after 10 mins. Type of data set: ADME.
Another data set addresses Cytochrome P450 2C9 (Homo sapiens, UniProt P11712). As to the kind of experiment: Inhibition of CYP2C9 in supersomes (unknown origin) using MFC as substrate after 30 mins. Type of data set: ADME.
The next data set addresses Cytochrome P450 2C19 (Homo sapiens, UniProt P33261). Nature of the data set: Inhibition of CYP2C19 in supersomes (unknown origin) using MFC as substrate after 30 mins. Type of data set: ADME.
Another data set deals with Aurora kinase B (Homo sapiens, UniProt Q96GD4). Nature of the data set: Inhibition of Aurora B (unknown origin) by FRET-based homogenous assay.
Chain of Aurora kinase B (Q96GD4 whole entry): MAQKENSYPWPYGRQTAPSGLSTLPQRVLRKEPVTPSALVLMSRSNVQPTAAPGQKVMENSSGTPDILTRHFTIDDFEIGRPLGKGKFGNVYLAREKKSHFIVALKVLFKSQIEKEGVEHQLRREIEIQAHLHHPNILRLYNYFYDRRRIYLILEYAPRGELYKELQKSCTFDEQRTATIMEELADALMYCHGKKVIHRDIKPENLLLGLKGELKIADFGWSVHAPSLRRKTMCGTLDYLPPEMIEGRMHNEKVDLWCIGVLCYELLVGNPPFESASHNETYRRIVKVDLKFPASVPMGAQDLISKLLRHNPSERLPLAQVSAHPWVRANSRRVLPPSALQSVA
For data set [10], the target named is Receptor-type tyrosine-protein kinase FLT3 (Homo sapiens) (UniProt P36888). Nature of the data set: Inhibition of FLT3 (unknown origin) by FRET-based homogenous assay.
Chain of Receptor-type tyrosine-protein kinase FLT3 (Homo sapiens) (P36888 whole entry): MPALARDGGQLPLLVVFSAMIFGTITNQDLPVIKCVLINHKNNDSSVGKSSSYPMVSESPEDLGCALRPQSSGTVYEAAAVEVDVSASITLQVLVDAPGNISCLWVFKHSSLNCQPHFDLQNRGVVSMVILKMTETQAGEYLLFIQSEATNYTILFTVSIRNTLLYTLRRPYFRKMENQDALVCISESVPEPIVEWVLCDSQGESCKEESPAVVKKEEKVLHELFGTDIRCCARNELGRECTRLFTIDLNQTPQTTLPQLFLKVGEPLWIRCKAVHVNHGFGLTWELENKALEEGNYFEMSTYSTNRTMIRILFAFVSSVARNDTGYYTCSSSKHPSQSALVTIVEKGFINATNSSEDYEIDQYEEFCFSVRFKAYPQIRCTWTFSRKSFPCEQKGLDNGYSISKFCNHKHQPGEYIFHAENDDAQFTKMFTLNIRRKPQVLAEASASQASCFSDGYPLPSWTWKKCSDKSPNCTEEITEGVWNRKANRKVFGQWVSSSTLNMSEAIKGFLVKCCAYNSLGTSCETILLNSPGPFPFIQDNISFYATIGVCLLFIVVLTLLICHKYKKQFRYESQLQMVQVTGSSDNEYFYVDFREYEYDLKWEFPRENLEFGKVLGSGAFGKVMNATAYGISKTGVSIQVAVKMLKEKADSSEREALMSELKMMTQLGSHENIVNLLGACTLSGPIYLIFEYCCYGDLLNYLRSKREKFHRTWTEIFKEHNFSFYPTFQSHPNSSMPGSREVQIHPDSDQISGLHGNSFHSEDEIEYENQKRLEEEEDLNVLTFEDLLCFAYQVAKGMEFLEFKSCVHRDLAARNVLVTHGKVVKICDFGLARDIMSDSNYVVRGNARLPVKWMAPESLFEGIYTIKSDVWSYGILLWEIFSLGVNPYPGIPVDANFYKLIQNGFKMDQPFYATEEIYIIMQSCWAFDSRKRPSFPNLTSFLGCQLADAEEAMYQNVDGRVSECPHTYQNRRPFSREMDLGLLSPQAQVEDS
Data set [11] can be described thus: Cell cycle arrest in human HCT116 cells at 500 to 2500 nM after 2 days by flow cytometry. Particulars: HCT-116. Type of data set: functional, cell-based.
The nature of data set [12]: Antitumor activity against human HCT116 cells xenografted in SCID mouse assessed as tumor growth inhibition at 15 mg/kg, ip qd for 5 days. The settings on record: HCT-116, ip, 120 h, route intraperitoneal, read-out: TGI. In kind it is functional. In a few lines:
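HCT116 xenografts were grown in mice and dosed by the intraperitoneal route once daily. Tumor volume was tracked and compared with a negative-control arm, and the result was expressed as percent tumor growth inhibition. Body weight was monitored across all arms.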

pIC50: −log10 of the molar value. Calls of active or inactive are those of the source. The rule behind the calls is not given here.

Chain of Cytochrome P450 2C9 (P11712 whole entry): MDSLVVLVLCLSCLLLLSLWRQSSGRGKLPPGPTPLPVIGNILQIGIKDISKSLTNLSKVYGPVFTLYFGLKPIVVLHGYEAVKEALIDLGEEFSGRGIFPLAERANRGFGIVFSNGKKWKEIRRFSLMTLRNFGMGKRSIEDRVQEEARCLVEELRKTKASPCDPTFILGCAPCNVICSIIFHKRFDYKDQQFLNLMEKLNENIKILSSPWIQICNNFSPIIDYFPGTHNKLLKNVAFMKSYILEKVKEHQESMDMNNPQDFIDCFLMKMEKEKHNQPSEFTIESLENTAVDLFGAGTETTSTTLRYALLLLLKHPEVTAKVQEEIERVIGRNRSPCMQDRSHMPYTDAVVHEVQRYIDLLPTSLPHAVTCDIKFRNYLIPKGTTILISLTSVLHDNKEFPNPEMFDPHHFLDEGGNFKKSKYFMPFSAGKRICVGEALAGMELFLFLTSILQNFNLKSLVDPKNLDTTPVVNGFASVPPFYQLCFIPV
Chain of Cytochrome P450 2C19 (P33261 whole entry): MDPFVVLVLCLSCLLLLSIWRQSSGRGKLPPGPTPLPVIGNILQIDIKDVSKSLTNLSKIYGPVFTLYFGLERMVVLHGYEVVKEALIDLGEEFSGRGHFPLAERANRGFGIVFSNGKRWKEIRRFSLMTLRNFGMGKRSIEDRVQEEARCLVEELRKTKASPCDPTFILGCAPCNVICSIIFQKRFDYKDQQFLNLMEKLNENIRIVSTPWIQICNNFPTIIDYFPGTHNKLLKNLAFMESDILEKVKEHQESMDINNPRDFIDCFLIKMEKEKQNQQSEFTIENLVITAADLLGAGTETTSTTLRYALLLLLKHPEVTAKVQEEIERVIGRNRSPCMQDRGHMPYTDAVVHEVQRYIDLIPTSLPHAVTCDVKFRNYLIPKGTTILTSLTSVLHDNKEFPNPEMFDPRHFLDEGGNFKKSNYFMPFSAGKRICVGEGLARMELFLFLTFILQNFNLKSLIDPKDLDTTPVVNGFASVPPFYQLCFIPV

Usually pIC50 stands for −log10 of the IC50, conventionally taken in molar units. For the molecule `NS(=O)(=O)c1cccc(-c2n[nH]c3cccc(Cl)c23)c1`, the pIC50 in data set [1] was 5.72; in data set [2] it was 5.74.

Usually GI50 stands for the concentration that inhibits growth by half. Lower therefore signals greater sensitivity of the cells. What is called solubility is the concentration that dissolves in the medium under given conditions. A high value points to much dissolved substance. `CCc1cccc(CC)c1NC(=O)Nc1ccc2[nH]nc(-c3cccc(S(N)(=O)=O)c3)c2c1`: the pIC50 on Cytochrome P450 1A2 was less than 5.00; in [3], 6.39; at Cytochrome P450 2D6, less than 5.00; in data set [1], 8.46; at Cytochrome P450 3A4 [5], 6.00; in data set [7] it was 6.89. In addition, the pIC50 against Cytochrome P450 3A4 [9] was 5.00; on Cytochrome P450 2C9, 5.77; against Cytochrome P450 2C19, less than 6.00; at Aurora kinase B, 5.62. The Papp in [4] was less than 21 ×10⁻⁶ cm/s. Also, the GI50 in data set [6] was more than 50 µM. Also, the solubility in data set [8] was less than 0.1 µg/mL.

In [2], `COc1cc(N2CCC(O)CC2)ccc1Nc1nc(Nc2ccccc2S(=O)(=O)C(C)C)c2cc[nH]c2n1` showed a negative-log IC50 (pIC50) of 6.43.

On to `c1ccc(-c2[nH]nc3ccccc23)cc1`, for which the inhibition entry in [10] is “inactive”. Moreover, the outcome in [11] was inactive. In data set [2], the pIC50 was 4.92.

With `NS(=O)(=O)c1cccc(-c2n[nH]c3ccccc23)c1`, the figures for the pIC50 in data set [1] and in [2] were 5.80 and 5.59, respectively.

Take `NC(=O)c1cccc(-c2n[nH]c3cccc(Cl)c23)c1`: the pIC50 in data set [2] was 4.77.

With `Oc1c2ccccc2c2c3c(cccc13)N=N2` [SP-600125], the pIC50 in data set [2] was 5.60.

Turning to `O=c1[nH]cc(F)c(=O)[nH]1` [FLUOROURACIL], the inhibition in vivo at 15 mg/kg in [12] came out at 46%.

Molecule `NS(=O)(=O)c1ccc(-c2n[nH]c3cccc(Cl)c23)cc1` showed a pIC50 in data set [2] of 4.74.

In [2], `O=Cc1ccc2c(-c3cccnc3)n[nH]c2c1` showed a pIC50 of 4.92.

As for `NS(=O)(=O)c1cccc(-c2n[nH]c3ccc(C(=O)N[C@H]4CCc5ccccc54)cc23)c1`, the outcome in data set [11] was inactive.

These data come from ChEMBL document CHEMBL3352261, “Discovery of inhibitors of the mitotic kinase TTK based on N-(3-(3-sulfamoylphenyl)-1H-indazol-5-yl)-acetamides and carboxamides” (Bioorg Med Chem, 2014).
